Experimental data taken from ChEMBL document CHEMBL3259739, “Synthesis and structure-activity relationship of trisubstituted thiazoles as Cdc7 kinase inhibitors” (Eur J Med Chem, 2014).

Columns and labels:
[1] = molecular target: T1, Phosphatidylinositol 4,5-bisphosphate 3-kinase catalytic subunit delta isoform (Homo sapiens) (UniProt O00329); assay: Inhibition of PIK3CD (unknown origin) at 1 uM relative to control; conditions: values are per cent of control
T1 sequence (whole entry): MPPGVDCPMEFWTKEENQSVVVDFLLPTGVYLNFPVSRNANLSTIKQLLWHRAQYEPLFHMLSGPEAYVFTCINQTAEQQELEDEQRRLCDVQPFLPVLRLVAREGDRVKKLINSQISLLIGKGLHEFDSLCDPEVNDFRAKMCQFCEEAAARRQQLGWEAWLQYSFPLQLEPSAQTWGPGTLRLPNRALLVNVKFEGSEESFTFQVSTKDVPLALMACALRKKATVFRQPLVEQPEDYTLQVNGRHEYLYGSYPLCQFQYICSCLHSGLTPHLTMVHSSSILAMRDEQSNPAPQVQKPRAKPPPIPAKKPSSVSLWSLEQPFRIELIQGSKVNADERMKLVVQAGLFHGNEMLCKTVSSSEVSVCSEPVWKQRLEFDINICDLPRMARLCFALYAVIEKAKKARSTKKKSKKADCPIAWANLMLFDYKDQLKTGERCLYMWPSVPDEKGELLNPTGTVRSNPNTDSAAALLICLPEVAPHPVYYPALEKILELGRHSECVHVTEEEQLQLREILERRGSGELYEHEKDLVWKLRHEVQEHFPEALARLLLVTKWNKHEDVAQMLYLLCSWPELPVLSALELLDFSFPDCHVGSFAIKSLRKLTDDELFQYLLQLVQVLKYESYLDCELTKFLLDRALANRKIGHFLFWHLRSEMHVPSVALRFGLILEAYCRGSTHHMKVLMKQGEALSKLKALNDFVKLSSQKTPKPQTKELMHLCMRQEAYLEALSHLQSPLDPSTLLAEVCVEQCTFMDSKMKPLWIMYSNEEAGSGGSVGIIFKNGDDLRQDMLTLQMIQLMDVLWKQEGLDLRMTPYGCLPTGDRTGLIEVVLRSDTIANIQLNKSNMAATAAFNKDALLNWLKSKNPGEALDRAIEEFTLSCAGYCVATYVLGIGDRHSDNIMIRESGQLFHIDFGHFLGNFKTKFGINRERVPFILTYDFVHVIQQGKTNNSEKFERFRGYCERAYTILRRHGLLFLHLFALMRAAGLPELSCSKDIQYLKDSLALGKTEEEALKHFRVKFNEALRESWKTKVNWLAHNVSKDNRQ
Outline: (§1)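 KinomeSCAN competitive binding panel of 100 kinases; compounds tested at 1 µM in duplicate; read-out is percent […] control.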

[2] = molecular target: LIM domain kinase 1 (Homo sapiens) (UniProt P53667); assay: Inhibition of LIMK1 (unknown origin) at 1 uM relative to control; values are per cent of control
[3] = molecular target: Receptor-type tyrosine-protein kinase FLT3 (Homo sapiens) (UniProt P36888); assay: Inhibition of FLT3 (unknown origin) at 1 uM relative to control; values are per cent of control
[4] = molecular target: Wee1-like protein kinase (Homo sapiens) (UniProt P30291); assay: Inhibition of WEE1 (unknown origin) at 1 uM relative to control; conditions: values are per cent of control; outline: as §1
[5] = molecular target: Mitogen-activated protein kinase kinase kinase kinase 4 (Homo sapiens) (UniProt O95819); assay: Inhibition of MAP4K4 (unknown origin) at 1 uM relative to control; values are per cent of control
[6] = molecular target: T2, TGF-beta receptor type-1 (Homo sapiens) (UniProt P36897); assay: Inhibition of TGFBR1 (unknown origin) at 1 uM relative to control; conditions: values are per cent of control; outline: as §1
T2 sequence (whole entry): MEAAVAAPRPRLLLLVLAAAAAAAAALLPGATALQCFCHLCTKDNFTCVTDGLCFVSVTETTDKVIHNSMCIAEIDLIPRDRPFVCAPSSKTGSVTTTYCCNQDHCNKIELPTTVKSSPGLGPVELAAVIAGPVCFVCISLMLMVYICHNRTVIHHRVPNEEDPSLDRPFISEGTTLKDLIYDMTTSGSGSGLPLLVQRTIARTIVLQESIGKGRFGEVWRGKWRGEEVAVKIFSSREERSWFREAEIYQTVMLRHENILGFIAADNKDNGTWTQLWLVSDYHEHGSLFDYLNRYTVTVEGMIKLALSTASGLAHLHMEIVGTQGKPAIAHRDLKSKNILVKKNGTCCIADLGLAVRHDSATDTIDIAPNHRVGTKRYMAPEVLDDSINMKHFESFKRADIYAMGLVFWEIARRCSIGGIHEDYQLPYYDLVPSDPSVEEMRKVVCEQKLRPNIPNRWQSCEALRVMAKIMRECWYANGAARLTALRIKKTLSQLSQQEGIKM

[7] = molecular target: Serine/threonine-protein kinase mTOR (Homo sapiens) (UniProt P42345); assay: Inhibition of MTOR (unknown origin) at 1 uM relative to control; values are per cent of control
[8] = molecular target: Ribosomal protein S6 kinase beta-1 (Homo sapiens) (UniProt P23443); assay: Inhibition of S6K1 (unknown origin) at 1 uM relative to control; conditions: values are per cent of control; outline: as §1
[9] = molecular target: Glycogen synthase kinase-3 beta (Homo sapiens) (UniProt P49841); assay: Inhibition of GSK3B (unknown origin) at 1 uM relative to control; values are per cent of control
[10] = molecular target: Dual specificity protein kinase CLK2 (Homo sapiens) (UniProt P49760); assay: Inhibition of CLK2 (unknown origin) at 1 uM relative to control; values are per cent of control
[11] = molecular target: T3, Testis-specific serine/threonine-protein kinase 1 (Homo sapiens) (UniProt Q9BXA7); assay: Inhibition of TSSK1B (unknown origin) at 1 uM relative to control; conditions: values are per cent of control; outline: as §1
T3 sequence (whole entry): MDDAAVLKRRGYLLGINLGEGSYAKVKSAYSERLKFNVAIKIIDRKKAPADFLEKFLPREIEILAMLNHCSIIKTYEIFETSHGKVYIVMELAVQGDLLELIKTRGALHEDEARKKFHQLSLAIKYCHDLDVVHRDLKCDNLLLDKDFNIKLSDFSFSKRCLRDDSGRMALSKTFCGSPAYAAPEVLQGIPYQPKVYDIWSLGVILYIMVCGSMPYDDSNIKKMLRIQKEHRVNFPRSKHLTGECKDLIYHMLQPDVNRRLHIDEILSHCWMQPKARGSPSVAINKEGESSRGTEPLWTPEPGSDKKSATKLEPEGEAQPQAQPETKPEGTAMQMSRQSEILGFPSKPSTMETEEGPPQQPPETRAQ

[12] = molecular target: Dual specificity tyrosine-phosphorylation-regulated kinase 1B (Homo sapiens) (UniProt Q9Y463); assay: Inhibition of DYRK1B (unknown origin) at 1 uM relative to control; values are per cent of control
[13] = molecular target: Bone morphogenetic protein receptor type-1A (Homo sapiens) (UniProt P36894); assay: Inhibition of BMPR1A (unknown origin) at 1 uM relative to control; values are per cent of control
Chain of Bone morphogenetic protein receptor type-1A (Homo sapiens) (P36894 whole entry): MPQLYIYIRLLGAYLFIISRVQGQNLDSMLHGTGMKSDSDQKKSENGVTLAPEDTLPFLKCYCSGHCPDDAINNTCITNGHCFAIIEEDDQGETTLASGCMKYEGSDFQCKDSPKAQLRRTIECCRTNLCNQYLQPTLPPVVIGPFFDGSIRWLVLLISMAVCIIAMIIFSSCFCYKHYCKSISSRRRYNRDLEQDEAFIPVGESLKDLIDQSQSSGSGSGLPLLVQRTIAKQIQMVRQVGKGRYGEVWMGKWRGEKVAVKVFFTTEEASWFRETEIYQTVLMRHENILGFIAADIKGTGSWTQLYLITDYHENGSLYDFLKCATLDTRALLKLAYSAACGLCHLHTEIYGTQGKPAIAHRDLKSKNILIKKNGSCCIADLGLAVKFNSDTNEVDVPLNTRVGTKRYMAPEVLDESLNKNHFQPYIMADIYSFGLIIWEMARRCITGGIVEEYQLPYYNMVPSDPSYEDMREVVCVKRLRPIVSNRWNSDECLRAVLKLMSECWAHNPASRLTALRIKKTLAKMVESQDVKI

Chain of Dual specificity tyrosine-phosphorylation-regulated kinase 1B (Homo sapiens) (Q9Y463 whole entry, looked up): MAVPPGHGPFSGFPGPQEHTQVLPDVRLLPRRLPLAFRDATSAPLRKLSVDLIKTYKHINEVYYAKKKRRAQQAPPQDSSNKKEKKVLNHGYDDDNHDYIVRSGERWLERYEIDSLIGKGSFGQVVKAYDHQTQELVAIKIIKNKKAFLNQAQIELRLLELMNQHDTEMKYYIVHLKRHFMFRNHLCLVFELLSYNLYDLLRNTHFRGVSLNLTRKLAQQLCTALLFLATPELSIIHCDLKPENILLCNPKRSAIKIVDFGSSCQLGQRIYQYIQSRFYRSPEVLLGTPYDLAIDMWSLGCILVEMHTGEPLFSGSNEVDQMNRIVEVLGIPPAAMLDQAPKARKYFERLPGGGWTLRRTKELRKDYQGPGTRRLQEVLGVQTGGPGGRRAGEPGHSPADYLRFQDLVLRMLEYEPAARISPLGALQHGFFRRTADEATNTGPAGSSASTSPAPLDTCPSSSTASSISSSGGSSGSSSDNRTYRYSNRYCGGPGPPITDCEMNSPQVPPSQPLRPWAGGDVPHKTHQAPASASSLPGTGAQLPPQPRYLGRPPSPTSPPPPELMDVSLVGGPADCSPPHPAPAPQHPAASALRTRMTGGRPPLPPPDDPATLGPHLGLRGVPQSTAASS
Chain of LIM domain kinase 1 (Homo sapiens) (P53667 whole entry, looked up, the tested form may be a part): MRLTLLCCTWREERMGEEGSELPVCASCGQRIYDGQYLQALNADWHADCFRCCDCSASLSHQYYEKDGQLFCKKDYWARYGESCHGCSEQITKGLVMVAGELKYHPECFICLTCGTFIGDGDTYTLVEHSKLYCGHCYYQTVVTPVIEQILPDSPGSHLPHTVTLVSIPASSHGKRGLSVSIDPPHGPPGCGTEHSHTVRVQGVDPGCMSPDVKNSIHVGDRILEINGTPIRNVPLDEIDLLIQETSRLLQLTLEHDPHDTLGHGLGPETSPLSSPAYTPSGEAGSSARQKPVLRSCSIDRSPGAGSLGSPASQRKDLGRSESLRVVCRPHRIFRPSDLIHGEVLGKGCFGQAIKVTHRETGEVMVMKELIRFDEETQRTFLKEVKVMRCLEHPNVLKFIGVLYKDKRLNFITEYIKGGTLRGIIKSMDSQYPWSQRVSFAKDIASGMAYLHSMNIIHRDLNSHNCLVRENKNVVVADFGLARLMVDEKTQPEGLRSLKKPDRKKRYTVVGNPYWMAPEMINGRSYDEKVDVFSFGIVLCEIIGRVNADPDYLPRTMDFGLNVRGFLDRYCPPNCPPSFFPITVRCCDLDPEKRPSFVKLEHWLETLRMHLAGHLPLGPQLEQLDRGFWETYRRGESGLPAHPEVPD
Chain of Glycogen synthase kinase-3 beta (Homo sapiens) (P49841 whole entry, looked up): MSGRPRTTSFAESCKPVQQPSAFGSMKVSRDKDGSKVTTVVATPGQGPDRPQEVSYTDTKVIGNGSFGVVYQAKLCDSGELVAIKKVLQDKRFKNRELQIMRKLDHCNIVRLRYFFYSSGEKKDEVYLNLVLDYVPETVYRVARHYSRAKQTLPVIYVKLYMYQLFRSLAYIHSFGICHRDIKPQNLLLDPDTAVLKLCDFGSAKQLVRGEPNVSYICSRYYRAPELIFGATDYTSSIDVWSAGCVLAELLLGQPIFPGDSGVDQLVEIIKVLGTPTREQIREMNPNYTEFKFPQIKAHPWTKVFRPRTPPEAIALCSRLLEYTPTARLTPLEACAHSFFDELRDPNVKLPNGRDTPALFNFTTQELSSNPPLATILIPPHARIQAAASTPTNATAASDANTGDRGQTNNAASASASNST
Chain of Dual specificity protein kinase CLK2 (Homo sapiens) (P49760 whole entry, looked up): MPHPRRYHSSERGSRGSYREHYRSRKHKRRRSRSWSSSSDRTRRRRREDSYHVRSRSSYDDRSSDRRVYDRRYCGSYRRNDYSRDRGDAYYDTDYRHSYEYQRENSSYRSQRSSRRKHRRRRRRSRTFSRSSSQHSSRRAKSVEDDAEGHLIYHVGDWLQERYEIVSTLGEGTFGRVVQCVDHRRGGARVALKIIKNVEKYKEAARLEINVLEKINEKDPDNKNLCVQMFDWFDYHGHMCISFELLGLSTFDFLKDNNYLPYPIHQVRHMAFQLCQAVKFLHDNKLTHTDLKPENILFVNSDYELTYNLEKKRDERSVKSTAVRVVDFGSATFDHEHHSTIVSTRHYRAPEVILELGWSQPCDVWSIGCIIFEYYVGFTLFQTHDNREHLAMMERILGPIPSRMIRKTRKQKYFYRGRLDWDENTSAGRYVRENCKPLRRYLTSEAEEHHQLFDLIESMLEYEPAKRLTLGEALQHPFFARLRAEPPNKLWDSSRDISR
Chain of Wee1-like protein kinase (Homo sapiens) (P30291 whole entry, looked up): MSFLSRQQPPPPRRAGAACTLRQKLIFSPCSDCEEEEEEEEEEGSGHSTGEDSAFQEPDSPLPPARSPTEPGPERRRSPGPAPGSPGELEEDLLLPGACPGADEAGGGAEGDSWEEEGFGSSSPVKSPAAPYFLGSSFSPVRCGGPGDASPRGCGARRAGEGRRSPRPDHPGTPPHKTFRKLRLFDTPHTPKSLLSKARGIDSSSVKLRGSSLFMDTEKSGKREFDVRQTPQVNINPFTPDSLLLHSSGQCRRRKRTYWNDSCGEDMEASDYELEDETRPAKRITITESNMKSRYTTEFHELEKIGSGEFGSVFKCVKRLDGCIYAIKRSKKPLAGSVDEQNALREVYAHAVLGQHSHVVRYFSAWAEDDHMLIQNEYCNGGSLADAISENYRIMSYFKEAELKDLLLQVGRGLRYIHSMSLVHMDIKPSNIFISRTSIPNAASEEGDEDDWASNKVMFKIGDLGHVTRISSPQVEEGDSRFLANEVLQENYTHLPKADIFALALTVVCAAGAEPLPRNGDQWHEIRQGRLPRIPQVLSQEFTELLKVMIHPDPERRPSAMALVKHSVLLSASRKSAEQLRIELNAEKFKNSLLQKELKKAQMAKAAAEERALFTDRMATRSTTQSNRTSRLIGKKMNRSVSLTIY
Chain of Receptor-type tyrosine-protein kinase FLT3 (Homo sapiens) (P36888 whole entry): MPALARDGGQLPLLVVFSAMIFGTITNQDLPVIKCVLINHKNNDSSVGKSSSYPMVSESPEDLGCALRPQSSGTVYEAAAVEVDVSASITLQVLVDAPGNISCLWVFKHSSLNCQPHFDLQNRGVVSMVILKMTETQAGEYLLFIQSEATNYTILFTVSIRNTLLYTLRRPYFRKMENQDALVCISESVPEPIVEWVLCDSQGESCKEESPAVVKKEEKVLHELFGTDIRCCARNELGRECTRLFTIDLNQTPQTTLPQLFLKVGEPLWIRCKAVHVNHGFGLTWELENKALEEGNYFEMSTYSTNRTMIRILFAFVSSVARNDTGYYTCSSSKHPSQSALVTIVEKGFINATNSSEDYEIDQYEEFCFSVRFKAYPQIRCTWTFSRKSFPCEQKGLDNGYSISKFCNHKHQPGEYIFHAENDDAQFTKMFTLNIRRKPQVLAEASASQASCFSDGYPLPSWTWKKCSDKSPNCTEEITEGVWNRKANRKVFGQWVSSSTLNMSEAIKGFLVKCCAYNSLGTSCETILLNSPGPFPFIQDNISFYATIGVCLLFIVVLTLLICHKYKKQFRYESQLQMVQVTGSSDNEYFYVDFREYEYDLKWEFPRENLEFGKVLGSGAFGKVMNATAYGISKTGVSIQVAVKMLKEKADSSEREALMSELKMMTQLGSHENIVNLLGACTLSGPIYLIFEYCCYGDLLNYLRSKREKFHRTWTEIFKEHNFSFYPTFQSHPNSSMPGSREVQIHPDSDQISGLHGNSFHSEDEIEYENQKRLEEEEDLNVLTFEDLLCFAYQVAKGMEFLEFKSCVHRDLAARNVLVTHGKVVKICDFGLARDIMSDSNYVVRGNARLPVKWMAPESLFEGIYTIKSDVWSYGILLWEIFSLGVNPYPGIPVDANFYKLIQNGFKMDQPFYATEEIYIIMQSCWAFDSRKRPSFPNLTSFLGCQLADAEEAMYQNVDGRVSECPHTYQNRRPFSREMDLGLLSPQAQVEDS
Chain of Ribosomal protein S6 kinase beta-1 (Homo sapiens) (P23443 whole entry, looked up): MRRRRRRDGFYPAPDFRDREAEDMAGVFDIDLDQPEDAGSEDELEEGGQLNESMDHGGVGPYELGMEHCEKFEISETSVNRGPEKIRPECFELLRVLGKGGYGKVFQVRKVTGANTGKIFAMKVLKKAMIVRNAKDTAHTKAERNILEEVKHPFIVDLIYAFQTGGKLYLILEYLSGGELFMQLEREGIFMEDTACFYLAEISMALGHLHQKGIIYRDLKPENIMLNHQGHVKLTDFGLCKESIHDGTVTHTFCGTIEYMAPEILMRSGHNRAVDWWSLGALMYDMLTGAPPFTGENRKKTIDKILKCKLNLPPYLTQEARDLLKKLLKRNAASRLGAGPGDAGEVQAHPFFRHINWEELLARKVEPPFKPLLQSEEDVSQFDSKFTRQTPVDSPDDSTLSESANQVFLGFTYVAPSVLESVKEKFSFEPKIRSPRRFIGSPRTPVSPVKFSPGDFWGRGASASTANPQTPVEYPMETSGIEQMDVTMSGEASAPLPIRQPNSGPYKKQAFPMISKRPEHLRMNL

Row | SMILES | residual binding, % of control [1] | residual activity [2] | residual activity [3] | residual binding, % of control [4] | residual activity [5] | residual binding, % of control [6] | residual activity [7] | residual binding, % of control [8] | residual activity [9] | residual activity [10] | residual binding, % of control [11] | residual activity [12] | residual activity [13]
1 | CCOC(=O)c1sc(-c2ccncc2)nc1O | 97% | 100% | 87% | 73% | 80% | 100% | 93% | 83% | 100% | 86% | 89% | 86% | 82%
2 | NC(=O)c1sc(-c2ccnc(N)n2)nc1-c1ccc(Cl)cc1Cl | 78% | 100% | 66% | 74% | 72% | 91% | 93% | 75% | 6.4% | 7.9% | 100% | 0.4% | 94%
3 | COc1ccc(-c2nc(-c3ccnc(N)n3)sc2C(N)=O)c(Cl)c1 | 55% | 78% | 100% | 94% | 89% | 72% | 74% | 42% | 6.8% | 10% | 83% | 0.3% | 81%
